This is a sample that favours compounds with a hit; in the whole collection about 8.4% have one here.
E coli WT exp = blocks growth of wild type E. coli BW25113; OD600 absorbance; growth inhibition, % at 100 µM; 98,000 compounds, 0.15% hits; AID 710;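 active means growth inhibition above about 50% at one test dose, limit read from the data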;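 further: growth measured after 20 h incubation at 37 °C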
PostGolgi yeast = growth inhibition of a yeast mutant, post-Golgi transport screen; post-Golgi transport phenotypic cell assay; inhibition, % at 10 µM; 98,000 compounds, 0.9% hits;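 further: yeast cells grown in 1536-well plates; yeast grown about 18 h at 30C before absorbance read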
PostGolgi ctrl = inhibits growth of the yeast control strain. efflux-deficient yeast background strain, growth absorbance A615, 16 h. inhibition, % at 10 µM. 98,000 compounds, 5% hits
tolC growth inh = growth inhibitors of E. coli BW25113 tolC mutant; 65,000 compounds, 2.2% hits; growth inhibition, % at 10 µM (by protocol); OD615;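 active means growth inhibition at or above a cutoff equal to the mean over every tested compound plus 3 SD, cut at about 60% in these data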;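 further: growth measured after 20 h incubation at 37 °C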
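Test system: tolC-deleted E. coli BW25113; medium: LB with kanamycin 50 µg/mL; compound: single-point testing at 10 µM; incubation: 20 h compound exposure of bacteria at 37 °C; signal: OD at 615 nm; evaluation: growth inhibition in percent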
Cav32 inh = blocks human Cav3.2 T-type calcium channel | Cav3.2-expressing cells, Fluo-4 calcium fluorescence FDSS; stronger effect = lower value | 100,000 compounds, 4% hits | B-score at 10 µM | O95180;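 active means single-dose well whose peak fluorescence ratio is a statistical outlier from its plate by either plate-standardised score or position-corrected B-score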
Target sequence (O95180 whole entry, looked up): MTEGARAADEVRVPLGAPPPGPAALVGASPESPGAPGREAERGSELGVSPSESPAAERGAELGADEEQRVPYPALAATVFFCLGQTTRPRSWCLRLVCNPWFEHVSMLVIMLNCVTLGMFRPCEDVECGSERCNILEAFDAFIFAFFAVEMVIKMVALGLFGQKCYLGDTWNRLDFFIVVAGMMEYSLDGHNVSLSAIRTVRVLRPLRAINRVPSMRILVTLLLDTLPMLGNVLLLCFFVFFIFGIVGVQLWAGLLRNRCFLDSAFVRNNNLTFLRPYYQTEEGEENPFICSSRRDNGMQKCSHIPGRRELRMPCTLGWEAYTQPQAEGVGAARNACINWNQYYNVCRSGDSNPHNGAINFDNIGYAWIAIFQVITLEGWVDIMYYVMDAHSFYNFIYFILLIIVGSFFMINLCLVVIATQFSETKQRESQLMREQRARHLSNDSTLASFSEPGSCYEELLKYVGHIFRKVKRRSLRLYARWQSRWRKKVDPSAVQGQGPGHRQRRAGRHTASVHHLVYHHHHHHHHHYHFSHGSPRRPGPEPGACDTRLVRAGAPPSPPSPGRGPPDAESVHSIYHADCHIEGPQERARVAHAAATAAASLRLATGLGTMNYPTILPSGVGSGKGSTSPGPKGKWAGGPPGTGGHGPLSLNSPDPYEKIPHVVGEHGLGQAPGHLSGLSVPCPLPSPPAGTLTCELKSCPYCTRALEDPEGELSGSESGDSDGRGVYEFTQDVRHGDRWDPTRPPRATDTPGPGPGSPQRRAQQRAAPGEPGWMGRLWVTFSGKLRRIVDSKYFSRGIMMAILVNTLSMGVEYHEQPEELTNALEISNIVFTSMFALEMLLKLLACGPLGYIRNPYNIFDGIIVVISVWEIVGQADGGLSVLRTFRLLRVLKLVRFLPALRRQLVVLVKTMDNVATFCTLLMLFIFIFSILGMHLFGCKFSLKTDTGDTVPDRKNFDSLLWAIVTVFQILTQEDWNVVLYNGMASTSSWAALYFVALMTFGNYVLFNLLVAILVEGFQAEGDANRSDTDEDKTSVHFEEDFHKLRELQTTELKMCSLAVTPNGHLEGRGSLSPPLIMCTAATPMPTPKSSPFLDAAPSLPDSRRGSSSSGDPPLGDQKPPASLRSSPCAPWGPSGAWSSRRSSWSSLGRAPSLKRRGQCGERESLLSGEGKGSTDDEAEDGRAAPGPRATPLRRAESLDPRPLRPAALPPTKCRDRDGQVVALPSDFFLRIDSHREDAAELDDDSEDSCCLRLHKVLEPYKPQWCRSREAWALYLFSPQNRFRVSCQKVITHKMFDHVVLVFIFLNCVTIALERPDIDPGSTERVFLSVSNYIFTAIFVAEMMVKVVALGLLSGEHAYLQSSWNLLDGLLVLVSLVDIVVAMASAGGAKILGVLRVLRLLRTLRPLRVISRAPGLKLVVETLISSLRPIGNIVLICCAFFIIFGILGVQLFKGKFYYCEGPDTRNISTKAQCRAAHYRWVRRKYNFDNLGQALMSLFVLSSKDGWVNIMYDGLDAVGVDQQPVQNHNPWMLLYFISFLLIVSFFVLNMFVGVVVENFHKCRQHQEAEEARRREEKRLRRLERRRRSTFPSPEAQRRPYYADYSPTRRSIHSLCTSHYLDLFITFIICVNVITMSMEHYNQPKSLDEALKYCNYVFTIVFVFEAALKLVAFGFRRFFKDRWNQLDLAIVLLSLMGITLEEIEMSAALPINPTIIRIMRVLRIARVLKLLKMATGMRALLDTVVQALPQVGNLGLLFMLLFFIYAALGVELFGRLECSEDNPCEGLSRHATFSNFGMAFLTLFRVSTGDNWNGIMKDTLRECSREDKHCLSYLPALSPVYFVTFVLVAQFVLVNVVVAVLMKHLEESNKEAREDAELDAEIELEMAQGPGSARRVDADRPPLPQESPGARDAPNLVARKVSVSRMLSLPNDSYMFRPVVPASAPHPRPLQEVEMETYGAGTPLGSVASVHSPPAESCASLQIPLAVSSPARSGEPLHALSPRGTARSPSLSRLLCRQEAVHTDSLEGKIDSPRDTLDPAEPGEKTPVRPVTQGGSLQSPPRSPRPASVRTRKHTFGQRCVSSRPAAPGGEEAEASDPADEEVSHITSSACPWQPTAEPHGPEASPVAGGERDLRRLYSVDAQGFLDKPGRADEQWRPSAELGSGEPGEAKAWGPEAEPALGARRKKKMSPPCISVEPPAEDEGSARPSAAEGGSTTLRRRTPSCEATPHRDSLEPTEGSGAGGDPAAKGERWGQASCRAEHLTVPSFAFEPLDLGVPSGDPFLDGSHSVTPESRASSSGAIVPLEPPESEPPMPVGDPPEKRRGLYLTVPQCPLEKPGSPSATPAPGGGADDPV
Starred values were filed as active, the others as inactive; . = no result shown. Unless noted, no stated cut-off is given here; in the data, active means inhibition above about 30%; inactive means the rest.

SMILES	E coli WT exp	PostGolgi yeast	PostGolgi ctrl	tolC growth inh	Cav32 inh
CC1CCc2c(sc(NC(=O)c3ccc(Cn4cc([N+](=O)[O-])cn4)o3)c2C#N)C1 (configuration not stated)	-3	-6	38*	.	-0.6
CCOC(=O)NC(Nc1nnc(C)s1)(C(=O)OCC)C(F)(F)F (configuration not stated)	3	4	-13	-21	-0.21
COc1ccc(-n2c(=O)c3ccccc3n(CC(=O)NC3CCCCC3)c2=O)c(OC)c1	2	-1	7	-4	0.37
O=C(NCc1ccccc1)C1=C[C@@H](c2coc3ccccc3c2=O)C[C@@H](OCc2ccc(CO)cc2)O1	.	.	.	.	-0.48
Cn1c(SCc2cnc(-c3ccccc3)s2)nnc1C1COc2ccccc2O1 (configuration not stated)	4	1	13	-10	-4.9*
CCCCC1=CC2=C(c3ccco3)C(=O)C(C)(OC(=O)c3ccc(OC)cc3)C(=O)C2=CN1C1CCCCC1 (configuration not stated)	.	.	.	.	-0.83
CCOc1cc(/C=C2\C(=O)N(c3nc(-c4ccc(Br)cc4)cs3)N=C2c2ccccc2)ccc1O	-11	1	31*	.	.
O=C(COC(=O)CCN1C(=O)c2ccccc2C1=O)Nc1ccc(S(=O)(=O)N2CCCC2)cc1	-1	18	6	-8	1.4
COc1ccc(Cl)cc1N1CCN(CCNC(=O)Nc2ccccc2C)CC1	5	3	6	63*	.
COc1ccc(OC)c(C(C)NC=O)c1 (configuration not stated)	6	4	39*	-5	-0.55
CC1CCC2(CC1)NC(=O)c1ccccc1O2 (configuration not stated)	15	16	13	-6	-0.73
COc1cc(C2C(C(N)=O)=C(C)Nc3nc(CCCO)nn32)cc(OC)c1OC (configuration not stated)	12	-8	3	-17	-0.046
CSc1nnc(-c2cnccn2)n1CCCN1CCCC1=O	-2	1	2	0	0.43
Oc1ccc(/C=N/n2c3ccccc3c3ccccc32)cc1	7	14	2	.	-1.5
COc1ccc(NC(=O)c2c(F)c(F)c(F)c(F)c2F)cc1Cl	1	18	-6	9	0.67
CCNc1cccc2c1C(=O)N(C)C2=O	6	-10	1	-8	-4.1*
CCOCCN1CCN(c2c3c(nc4cc(-c5ccc(F)cc5)nn24)CCC3)CC1	4	-2	19	-6	1.8
COc1cccc(-c2nc(CS(=O)(=O)CC(=O)NC3CCCc4ccccc43)c(C)o2)c1 (configuration not stated)	-7	1	20	.	-6.8*
CCC(C)(C)NC(=O)C(c1ccc(C)cc1)N(Cc1ccco1)C(=O)CCC(=O)Nc1nccs1 (configuration not stated)	-9	0	-7	.	-4.8*
COc1ccc(-c2cc(-c3ccccc3O)[nH]n2)cc1OC	-5	2	11	46	-1.7
COc1ccc(Cl)cc1NC(=O)CN(c1ccccc1)S(=O)(=O)N(C)C	-6	5	26	41	-10*
O=C1CCCc2c1cc(C(=O)Nc1ccc(Cl)cn1)c(=O)n2-c1ccccc1	-12	-1	10	18	-0.13
Cc1ccc2[nH]c3c(c2c1)CN(C(=O)CN1CCN(c2cccc(C)c2C)CC1)CC3	-1	15	28	22	-3.1
CCOC(=O)CNC(=O)c1sc2ncnc(N3CCc4ccccc4C3)c2c1C	-9	10	19	.	.
COc1cccc(COc2ccc3c(C)c(Cc4ccccc4)c(=O)oc3c2)c1	.	.	.	.	-3.7*
SMILES	E coli WT exp	PostGolgi yeast	PostGolgi ctrl	tolC growth inh	Cav32 inh
Cc1nc2ccccc2c2oc(C(=O)NCC3COc4ccccc4O3)cc12 (configuration not stated)	-5	5	42*	39	-5.3*
Cn1c(=O)c2c(nc(CN3CCN(Cc4ccccc4)CC3)n2Cc2cccc(Cl)c2)n(C)c1=O	.	.	.	4	0.36
CCC1CCCCN1C(=O)c1cc(-c2ccc(Cl)c(Cl)c2)on1 (configuration not stated)	-9	-3	28	100*	-0.7
CC1=CC(C)(C)N2C(=O)C3(C(C#N)=C(N)Oc4cc(O)ccc43)c3c(C)c(C)cc1c32 (configuration not stated)	0	-2	20	.	-4.1*
Cn1c(=O)c2c(nc(NCc3cccnc3)n2Cc2ccc(Cl)cc2)n(C)c1=O	1	8	-1	.	-7.2*
O=C(COc1c(Br)cc(Br)c2cccnc12)N1CCc2ccccc2C1	7	-7	67*	.	-1.3
CN(Cc1ccccc1)c1oc(-c2ccco2)nc1C#N	7	8	11	44	-4.2*
CCOC(=O)CCSc1nc2c(c(C(F)(F)F)c1C#N)CCC2	0	-5	11	66*	-1.3
